Bioassay records from PubChem.
Arrestin-AP2 inh = inhibitors of beta-arrestin/AP2 binding, primary screen, biochemical, GPCR trafficking, flow cytometry; beta-arrestin 1 C-terminal peptide binding to AP2 beta2-adaptin appendage (human); FITC-arrestin peptide / GST-AP2 beads; AP2 beta2 appendage carries R879A mutation; inhibition, % at 10 µM; 340,000 tested, 0.31% active; AID 504490, 2011;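 active means inhibition above a set limit, near 3 SD of compounds lacking own fluorescence, cut at about 54% in these data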;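 further: plate controls were DMSO wells for no effect and 5 µM unlabelled arrestin peptide for full effect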
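test system = AP2 appendage R879A on GSH beads | buffer or medium = PBS plus Tween 20 (0.05%) and BSA (0.1%) | incubation = 12 min plus 1 h, RT | detection = bead flow cytometry, FITC channel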
Env fusion inh = inhibitors of HIV-1 Env-driven cell-cell fusion, primary screen, HeLa-JRFL effector, CEM21 target cells, luciferase. inhibition, % at 12.3 µM. 360,000 tested, 1.1% active. AID 651610, 2012;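 active means mean replicate inhibition score of at least 50 and every replicate individually at or above 50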;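 further: 0% = plate neutral controls and 100% = maraviroc near 300 nM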
PAX8 reporter = inhibitors of PAX8-driven TPO luciferase reporter, primary screen, RMG-I cells, single concentration. 360,000 tested, 1.2% active. inhibition, % at 12.6 µM. SteadyGlo, 24 h;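 active means mean replicate inhibition at least 60% with every replicate also reaching 60%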;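 further: luciferase light reporting Pax8 driven TPO promoter activity; plate controls were median of neutral control wells for no effect and mitoxantrone controls for full effect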
Glyco luc inh = increase of ERlucT glycosylation luciferase signal, primary screen, N-linked glycosylation inhibitor project, D54 ERlucT cells, luminescence, set 2. reporter increase, % at 12.5 µM. 360,000 tested, 0.23% active. D54 ERlucT glycosylation luciferase reporter, 24 h; percent of 100 nM tunicamycin response;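 active means mean luciferase reporter signal, scaled so untreated is 0 and the glycosylation-blocking control 100, at or above a set limit in every replicate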;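 further: luciferase carries N-glycosylation sites so blocking glycosylation raises the light; 0% = median of neutral control wells and 100% = median of 100 nM tunicamycin wells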
Rtt109 HAT inh = inhibitors of C. albicans Rtt109/Vps75 HAT, primary screen, biochemical, ThioGlo CoA-SH fluorescence, plate reader | Histone acetyltransferase RTT109 (Candida albicans (strain SC5314 / ATCC MYA-2876)), … | inhibition, % at 34.9 µM | purified Rtt109/Vps75, 4 h | 330,000 tested, 0.16% active;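 active means inhibition of at least 50% in every replicate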
Target sequence (Q5AAJ8 whole entry, looked up): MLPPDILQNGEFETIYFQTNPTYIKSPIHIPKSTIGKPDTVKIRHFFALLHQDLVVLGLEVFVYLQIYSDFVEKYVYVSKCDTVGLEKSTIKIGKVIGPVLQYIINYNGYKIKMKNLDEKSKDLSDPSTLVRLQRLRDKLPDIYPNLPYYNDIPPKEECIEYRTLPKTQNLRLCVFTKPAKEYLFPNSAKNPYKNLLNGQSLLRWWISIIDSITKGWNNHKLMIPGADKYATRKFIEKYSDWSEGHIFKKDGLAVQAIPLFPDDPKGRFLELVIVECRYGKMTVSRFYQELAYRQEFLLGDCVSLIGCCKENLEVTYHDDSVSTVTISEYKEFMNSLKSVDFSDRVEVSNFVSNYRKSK
PfHsp90 yeast 2 = growth inhibition of PfHsp90-expressing yeast, primary screen, antimalarial PfHsp90 inhibitor project, S. cerevisiae, BacTiter-Glo luminescence, single point, set 2; BacTiter-Glo ATP, 48 h; yeast lacking PDR1 and PDR3 efflux regulators; 310,000 tested, 0.32% active; inhibition, % at 9.4 µM; AID 504621, 2011;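 active means every replicate shows inhibition above about 80%, whatever the replicate mean, limit read from the data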;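 further: 0% = DMSO neutral controls and 100% = 20 µM radicicol positive controls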
The depositor's hits bear a star; ? = inconclusive; nt = not tested or not shown; [ ] = remark or other dose. Most compounds without a hit are left out; they make up all but 2.3% or so of the library.

SMILES	Arrestin-AP2 inh	Env fusion inh	PAX8 reporter	Glyco luc inh	Rtt109 HAT inh	PfHsp90 yeast 2
COc1cccc(C(=O)Nc2ccc3c(c2)C(=O)N(C)C[C@H](OC)[C@@H](C)CN(CCc2ccccc2)[C@H](C)CO3)c1	nt	55*[16.7 µM]	47	nt	nt	nt
CO[C@H]1CN(C)C(=O)c2ccc(NC(=O)c3ccccc3F)cc2OC[C@@H](C)N(CC2CCOCC2)C[C@H]1C	nt	nt	-9	nt	nt	nt
COc1ncc(-c2ccc(N3C(c4ccsc4)=Cc4ccccc4C3CC(C)=O)cc2)cn1 (stereo not drawn)	nt	-15	17	nt	nt	nt
CCCC(=O)NC(c1ccccc1OC)c1ccc2cccnc2c1O (stereo not drawn)	16	nt	nt	-9	8	-39
Cc1[nH]n(-c2ccccc2)c(=O)c1C=Nc1cccc2cccnc12	-1	57*	?	3	4	24
Cc1cc(NC(=O)CCCn2nc([N+](=O)[O-])c(Cl)c2C)no1	8	2	2	4	52*	-11
Cc1ccc(S(=O)(=O)N[C@@H]2CC[C@@H](CCn3cc(-c4ccccc4F)nn3)O[C@H]2CO)cc1	nt	-14[16.7 µM]	21	nt	nt	nt
COc1ccccc1CN1C(=O)c2ccccc2[C@](Cc2ccccc2I)(C(=O)NCc2ccccc2)[C@@H]1c1ccc(CO)cc1	nt	60*[16.7 µM]	17	nt	nt	nt
COc1ccc(S(=O)(=O)Nc2ccc3c(c2)CC(=O)N([C@H](C)CO)C[C@H](C)[C@@H](CN(C)Cc2ccc(Cl)c(Cl)c2)O3)cc1	nt	23[16.7 µM]	75*	nt	nt	nt
COc1cc(-c2cnc3c(NC=O)cc(-c4ccc(S(C)(=O)=O)cc4)cn23)cc(OC)c1OC	nt	-22	62*	5	nt	nt
COc1ccc(NC(=O)N[C@H]2C=C[C@@H](CC(=O)NC3CCC3)O[C@H]2CO)cc1	nt	-11[16.7 µM]	-6	nt	nt	nt
Cc1c(Cc2ccccc2)c(NCCN(C)C)n2c(nc3ccccc32)c1C#N	5	2	9	-2	?	111*
C[C@@H]1CN([C@H](C)CO)C(=O)c2cc(NC(=O)Nc3cccc4ccccc34)ccc2O[C@@H]1CN(C)C(=O)Nc1cccc2ccccc12	nt	21[16.7 µM]	78*	nt	nt	nt
CC(C)C(=O)NC(c1cccc([N+](=O)[O-])c1)c1ccc2cccnc2c1O (stereo not drawn)	-8	25	78*	-11	-2	119*
C[C@@H]1CN([C@@H](C)CO)C(=O)c2cccc(NC(=O)Nc3ccc(C(F)(F)F)cc3)c2O[C@H]1CN(C)Cc1ccc(Oc2ccccc2)cc1	nt	69*[16.7 µM]	nt	nt	nt	nt
N#Cc1c(Nc2ccccc2C(F)(F)F)s[nH]c1=O	-39	-12	-16	0	nt	nt
O=C1Nc2ccccc2N=C(c2ccc3c(c2)OCO3)C1N(C(=O)c1ccnc2ccccc12)c1ccccc1 (stereo not drawn)	nt	-131	17	-3	nt	nt
C[C@@H]1CCCCO[C@@H](CN(C)C(=O)Nc2ccc(C(F)(F)F)cc2)[C@H](C)CN([C@H](C)CO)C(=O)c2cc(NS(=O)(=O)c3cccs3)ccc2O1	nt	5[16.7 µM]	85*	nt	nt	nt
CCn1c(SCC(=O)Nc2cc(OC)c(OC)c(OC)c2)nnc1-c1cccs1	3	-44	nt	-1	63*	-4
CC(C)C#Cc1ccc2c(c1)O[C@H](CN(C)C(=O)c1cccc(F)c1)[C@@H](C)CN([C@@H](C)CO)S2(=O)=O	nt	14[16.7 µM]	nt	nt	nt	nt
C[C@@H]1CN([C@@H](C)CO)C(=O)Cc2cc(NS(=O)(=O)c3ccc(Cl)cc3)ccc2O[C@@H]1CN(C)S(=O)(=O)c1ccccc1	nt	7[16.7 µM]	16	nt	nt	nt
C=CCn1c(SCC(=O)NCCC2=CCCCC2)nc2ccc(Cl)cc2c1=O	10	63*	27	1	5	6
CN(C)CC(=O)N1CCCCN2[C@H](C1)[C@H](c1ccc(/C=C/c3ccccc3)cc1)[C@@H]2CO	nt	nt	60	nt	nt	nt
